The record followed here is ChEMBL document CHEMBL3108731, “A development of chimeric VEGFR2 TK inhibitor based on two ligand conformers from PDB: 1Y6A complex--medicinal chemistry consequences of a TKs analysis” (Eur J Med Chem, 2014).

The structures appear in SMILES notation. The source made the active and inactive calls. No cut-off for these calls is given here.

The target in data set [1] is Vascular endothelial growth factor receptor 2 (Homo sapiens, UniProt P35968). Nature of the data set: Inhibition of GST-tagged recombinant human VEGFR2 expressed in Sf9 cells by radiometric assay. It counts as cell-based.
The species named for data set [2] is Danio rerio. Nature of the data set: Antiangiogenic activity in zebrafish embryo at 5 uM up to 24 hrs by GFP assay. The class given is functional. Put shortly:
(§1)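 Embryos of transgenic Zebrafish line TG(fli1:EGFP)y1 were used; a fli-1 promoter drives GFP expression in the endothelium. Embryos were incubated with different compound concentrations, and angiogenesis was assessed by live fluorescence imaging. Data are the percentage of treated embryos showing inhibited angiogenesis.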

The species named for data set [3] is Danio rerio. Nature of the data set: Antiangiogenic activity in zebrafish embryo at 20 uM up to 24 hrs by GFP assay. It counts as functional. In a few lines:
as §1

The species named for data set [4] is Danio rerio. Nature of the data set: Toxicity in zebrafish embryo up to 24 hrs by GFP assay. The settings on record: in vivo. The class given is organism-based.
Data set [5] is filed under the species Danio rerio. The data set is described as follows: Antiangiogenic activity in zebrafish embryo at 10 uM up to 24 hrs by GFP assay. It counts as functional. In a few lines: as §1
The species entered for data set [6] is Danio rerio. Nature of the data set: Antiangiogenic activity in zebrafish embryo up to 24 hrs by GFP assay. The class given is functional, organism-based. In a few lines: as §1
The species entered for data set [7] is Danio rerio. The data set is described as follows: Antiangiogenic activity in zebrafish embryo assessed as inhibition of intersegmental blood vessel growth at 10 uM up to 24 hrs by GFP assay. It counts as functional, organism-based. Put shortly:
as §1

Data set [8] has as its system BAEC. Nature of the data set: Antiangiogenic activity in BAEC assessed as inhibition of capillary tube formation after 7 hrs by matrigel assay. Particulars: Bos taurus. It counts as functional. In a few lines: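 BAE cells (5×10^4 per well) in DMEM were seeded on Matrigel (about 10.5 mg/mL) that had polymerized at 37 °C for at least 30 min. Cells were given compound at several amounts and kept at 37 °C, 5% CO2 for 7 h. Cord/tube formation was viewed at 200×. Each concentration was run in duplicate and scored by two independent observers.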

Data set [9] relates to BAEC. Nature of the data set: Antiangiogenic activity in BAEC assessed as inhibition of cell migration to extracellular matrix at 1 uM after 7 hrs by wound-healing assay. The class given is functional. The settings on record: Bos taurus. In a few lines:
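Confluent BAEC monolayers were wounded with a pipette tip to give one 1 mm-wide acellular lane. After washing, cells received complete medium without or with compound. The same fields were photographed at 0 and 7 h. Regrowth into the cell-free area was expressed as % recovered area, mean ± SD, n = 3.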

The test system of data set [10] is U2OS. The data set is described as follows: Antiproliferative activity against human U2OS cells after 3 days by MTT assay. The class given is functional, cell-based. Particulars: 72 h. In a few lines: (§2)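 MTT dye-reduction assay: 3×10^3 BAE or 2×10^3 tumour cells in their own growth media were given serial dilutions of compound for 3 days at 37 °C, 5% CO2. MTT (5 mg/ml stock in PBS) was added for 4 h, and formazan was dissolved in 0.04 N HCl/2-propanol and read at 550 nm. IC50 is the concentration giving 50% survival; values are mean ± S.D. of at least three experiments in triplicate.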
(In general: Tetrazolium dyes change colour on reduction, which living cells bring about.)

In data set [11] the test system is BAEC. Nature of the data set: Induction of apoptosis in BAEC assessed as chromatin condensation at 0.5 to 1 uM after 14 hrs by Hoechst staining. The class given is functional. Particulars: Bos taurus. In a few lines: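 Subconfluent BAE cells on chamber slides were treated for 14 h with the indicated concentrations in complete medium. Cells were then PBS-washed, formalin-fixed and stained with Hoechst for 2 min. Nuclear morphology (chromatin condensation) was examined by fluorescence microscopy.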

For data set [12], the system named is HL-60. Nature of the data set: Antiproliferative activity against human HL60 cells after 3 days by MTT assay. It counts as functional, cell-based. The settings on record: HL-60, 72 h. In a few lines: as §2
Data set [13] can be described thus: Antiproliferative activity against human HT1080 cells after 3 days by MTT assay. The class given is functional, cell-based. The settings on record: HT-1080, 72 h. In a few lines:
as §2

The test system of data set [14] is HT-29. Nature of the data set: Antiproliferative activity against human HT-29 cells after 3 days by MTT assay. It counts as functional, cell-based. Particulars: HT-29, 72 h. Put shortly: as §2
For data set [15], the system named is MDA-MB-231. The data set is described as follows: Antiproliferative activity against human MDA-MB-231 cells after 3 days by MTT assay. The class given is functional, cell-based. The settings on record: MDA-MB-231, 72 h. Put shortly:
as §2

Data set [16] is described as follows: Antiproliferative activity against BAEC after 3 days by MTT assay. The class given is functional. Particulars: Bos taurus, 72 h. In a few lines:
as §2

Sequence of Vascular endothelial growth factor receptor 2 (P35968 whole entry): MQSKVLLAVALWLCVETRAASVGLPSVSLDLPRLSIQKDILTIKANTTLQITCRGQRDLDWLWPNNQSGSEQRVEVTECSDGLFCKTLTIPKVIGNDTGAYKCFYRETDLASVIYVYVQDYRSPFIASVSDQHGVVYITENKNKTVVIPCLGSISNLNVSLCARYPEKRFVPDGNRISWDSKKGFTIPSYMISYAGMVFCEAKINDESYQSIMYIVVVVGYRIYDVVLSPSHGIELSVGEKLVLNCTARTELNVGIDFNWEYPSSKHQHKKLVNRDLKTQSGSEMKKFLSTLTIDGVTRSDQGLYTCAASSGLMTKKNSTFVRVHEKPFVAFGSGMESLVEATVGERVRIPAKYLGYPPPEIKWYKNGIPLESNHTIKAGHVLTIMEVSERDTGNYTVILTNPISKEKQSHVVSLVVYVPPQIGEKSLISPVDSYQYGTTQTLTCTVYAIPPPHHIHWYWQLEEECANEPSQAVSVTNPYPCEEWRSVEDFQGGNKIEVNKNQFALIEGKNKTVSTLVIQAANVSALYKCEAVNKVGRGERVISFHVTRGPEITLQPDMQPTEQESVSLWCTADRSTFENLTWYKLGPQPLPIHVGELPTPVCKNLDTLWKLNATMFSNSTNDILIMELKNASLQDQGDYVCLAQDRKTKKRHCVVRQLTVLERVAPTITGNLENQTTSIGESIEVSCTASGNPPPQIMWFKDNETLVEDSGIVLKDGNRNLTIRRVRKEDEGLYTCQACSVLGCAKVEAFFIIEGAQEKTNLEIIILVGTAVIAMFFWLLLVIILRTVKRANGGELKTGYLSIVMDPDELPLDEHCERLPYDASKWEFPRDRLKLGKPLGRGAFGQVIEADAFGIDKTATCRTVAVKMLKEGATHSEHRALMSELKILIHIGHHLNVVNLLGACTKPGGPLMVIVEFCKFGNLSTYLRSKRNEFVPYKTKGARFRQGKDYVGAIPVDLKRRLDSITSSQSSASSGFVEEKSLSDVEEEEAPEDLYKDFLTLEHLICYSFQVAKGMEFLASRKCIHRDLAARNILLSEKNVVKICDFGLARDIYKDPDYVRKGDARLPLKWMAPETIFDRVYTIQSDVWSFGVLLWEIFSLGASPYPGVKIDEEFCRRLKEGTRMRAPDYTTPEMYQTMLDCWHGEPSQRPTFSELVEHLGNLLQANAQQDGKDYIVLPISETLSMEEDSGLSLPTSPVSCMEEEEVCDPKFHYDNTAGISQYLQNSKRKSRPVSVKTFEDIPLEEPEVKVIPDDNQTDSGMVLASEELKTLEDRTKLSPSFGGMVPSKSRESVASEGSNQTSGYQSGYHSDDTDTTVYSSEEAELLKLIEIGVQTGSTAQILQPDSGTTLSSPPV

With `CCS(=O)(=O)c1ccc(OC)c(Nc2ncc(-c3cc(-c4cccnc4)cc(-c4ccccn4)c3)o2)c1`, the IC50 in data set [1] worked out at 51.2 nM.
On to `CCS(=O)(=O)c1ccc(OC)c(Nc2ncc(-c3cc(-c4ccccn4)cc(-c4ccccn4)c3)o2)c1`, for which the “inhibition (INH)” value was 7% in data set [2], 87% in data set [3] and 53% in data set [5]. For the same compound, the Activity result in [4] was “Non-toxic”. The inhibition result in data set [6] and in data set [8] was “Dose-dependent effect” throughout. For the same compound, the inhibition result in [7] and in data set [9] was “Active” each time. The IC50 in [10] worked out at 2030 nM; in [12] it was 17800 nM; in data set [13], 2430 nM; in data set [14], 15200 nM; in data set [15] it was 3990 nM; in data set [16] it was 370 nM. In addition, the IC50 in data set [1] is 15.1 nM. In addition, the outcome in data set [11] was Active.
For `CCS(=O)(=O)c1ccc(OC)c(Nc2ncc(-c3cc(Br)cc(-c4ccccn4)c3)o2)c1`, the IC50 in data set [1] was 202 nM.
`CCS(=O)(=O)c1ccc(OC)c(Nc2ncc(-c3cc(-c4cccnc4)cc(-c4cccnc4)c3)o2)c1`: the IC50 in data set [1] amounted to 170 nM.

For orientation: IC50 means the midpoint of a concentration-inhibition curve.
